Laboratory results as given in ChEMBL document CHEMBL1124364, “3-Sulfonyl-1-carba-1-dethiacephems” (1989).
Values after ≈ are worked out from the molar mass of the structure shown.

Key:
Format in all cases: functional
Enterobacter cloacae [1] = assay: Minimum inhibitory concentration against Enterobacter cloacae (265A beta-lactamase containing); settings: Enterobacter cloacae; read-out: MIC
Outline: (§1)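 Agar dilution: compounds diluted in 0.1 M phosphate buffer pH 7.0 and incorporated into Mueller-Hinton agar with 1% Bacto-Supplement C at 50 °C. Fresh overnight cultures diluted to about 1×10^4 cells/µL; 1 µL spotted on plates. Incubated overnight at 35 °C in ambient air. MIC taken as the lowest concentration preventing visible growth.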

Enterobacter cloacae [2] = assay: Minimum inhibitory concentration against Enterobacter cloacae (EB5); settings: Enterobacter cloacae; read-out: MIC; outline: as §1
Escherichia coli [3] = assay: Minimum inhibitory concentration against Escherichia coli (EC14); settings: Escherichia coli; read-out: MIC; outline: as §1
Escherichia coli [4] = assay: Minimum inhibitory concentration against Escherichia coli (TEM beta-lactamase containing); settings: Escherichia coli; read-out: MIC; outline: as §1
Haemophilus influenzae = assay: Minimum inhibitory concentration against Haemophilus influenzae (C.L.); settings: Haemophilus influenzae; read-out: MIC; outline: as §1
Klebsiella [5] = assay: Minimum inhibitory concentration against Klebsiella (KAE beta-lactamase containing); settings: Klebsiella; read-out: MIC; outline: as §1
Klebsiella [6] = assay: Minimum inhibitory concentration against Klebsiella (X26); settings: Klebsiella; read-out: MIC; outline: as §1
Morganella morganii = assay: Minimum inhibitory concentration against Proteus morganii (PR 15); settings: Morganella morganii; read-out: MIC; outline: as §1
Pseudomonas aeruginosa = assay: Minimum inhibitory concentration against Pseudomonas aeruginosa (X528); settings: Pseudomonas aeruginosa; read-out: MIC; outline: as §1
Providencia rettgeri = assay: Minimum inhibitory concentration against Proteus rettgeri (C24); settings: Providencia rettgeri; read-out: MIC; outline: as §1
Salmonella = assay: Minimum inhibitory concentration against Salmonella (X514); settings: Salmonella; read-out: MIC; outline: as §1
[7] = test system: Staphylococcus epidermidis; assay: Minimum inhibitory concentration against Staphylococcus epidermidis (222); settings: Staphylococcus epidermidis; read-out: MIC; outline: as §1
Streptococcus pyogenes = assay: Minimum inhibitory concentration against Streptococcus pyogenes (C203); settings: Streptococcus pyogenes; read-out: MIC; outline: as §1
Streptococcus pneumoniae = assay: Minimum inhibitory concentration against Streptococcus pneumoniae (PARK); settings: Streptococcus pneumoniae; read-out: MIC; outline: as §1
Staphylococcus aureus = assay: Minimum inhibitory concentration against Staphylococcus aureus (X1.1); settings: Staphylococcus aureus; read-out: MIC; outline: as §1

SMILES | MIC (Enterobacter cloacae [1]) [µg/mL] | MIC (Enterobacter cloacae [2]) [µg/mL] | MIC (Escherichia coli [3]) [µg/mL] | MIC (Escherichia coli [4]) [µg/mL] | MIC (Haemophilus influenzae) [µg/mL] | MIC (Klebsiella [5]) [µg/mL] | MIC (Klebsiella [6]) [µg/mL] | MIC (Morganella morganii) [µg/mL] | MIC (Pseudomonas aeruginosa) [µg/mL] | MIC (Providencia rettgeri) [µg/mL] | MIC (Salmonella) [µg/mL] | MIC [7] [µg/mL] | MIC (Streptococcus pyogenes) [µg/mL] | MIC (Streptococcus pneumoniae) [µg/mL] | MIC (Staphylococcus aureus) [µg/mL]
CO/N=C(/C(=O)N[C@@H]1C(=O)N2C(C(=O)O)=C(S(=O)(=O)C(C)C)CC[C@H]12)c1csc(N)n1 | > 128 | 1 (≈ 2.12 µM) | 0.25 (≈ 0.53 µM) | 1 (≈ 2.12 µM) | 0.5 (≈ 1.06 µM) | > 128 | 0.125 (≈ 0.265 µM) | 4 (≈ 8.48 µM) | > 128 | 0.25 (≈ 0.53 µM) | 0.06 (≈ 0.127 µM) | 16 (≈ 33.9 µM) | 2 (≈ 4.24 µM) | 0.06 (≈ 0.127 µM) | 8 (≈ 17 µM)
CO/N=C(/C(=O)N[C@@H]1C(=O)N2C(C(=O)O)=C(S(=O)(=O)C3CC3)CC[C@H]12)c1csc(N)n1 | > 128 | 0.5 (≈ 1.06 µM) | 0.06 (≈ 0.128 µM) | 0.5 (≈ 1.06 µM) | 0.25 (≈ 0.532 µM) | > 128 | 0.06 (≈ 0.128 µM) | 2 (≈ 4.26 µM) | > 128 | 1 (≈ 2.13 µM) | 0.125 (≈ 0.266 µM) | 8 (≈ 17 µM) | 0.015 (≈ 0.0319 µM) | 0.03 (≈ 0.0639 µM) | 4 (≈ 8.52 µM)
CCCS(=O)(=O)C1=C(C(=O)O)N2C(=O)[C@@H](NC(=O)/C(=N/OC)c3csc(N)n3)[C@H]2CC1 | > 128 | 1 (≈ 2.12 µM) | 0.125 (≈ 0.265 µM) | 1 (≈ 2.12 µM) | 0.25 (≈ 0.53 µM) | > 128 | 0.125 (≈ 0.265 µM) | 2 (≈ 4.24 µM) | > 128 | 4 (≈ 8.48 µM) | 0.125 (≈ 0.265 µM) | 8 (≈ 17 µM) | 0.03 (≈ 0.0636 µM) | 0.03 (≈ 0.0636 µM) | 8 (≈ 17 µM)
CO/N=C(/C(=O)N[C@@H]1C(=O)N2C(C(=O)O)=C(S(=O)(=O)c3ccccc3)CC[C@H]12)c1csc(N)n1 | > 128 | 8 (≈ 15.8 µM) | 2 (≈ 3.96 µM) | 8 (≈ 15.8 µM) | 0.25 (≈ 0.495 µM) | > 128 | 1 (≈ 1.98 µM) | > 128 | > 128 | 1 (≈ 1.98 µM) | 0.25 (≈ 0.495 µM) | 16 (≈ 31.6 µM) | 1 (≈ 1.98 µM) | 0.06 (≈ 0.119 µM) | 8 (≈ 15.8 µM)
CO/N=C(/C(=O)N[C@@H]1C(=O)N2C(C(=O)O)=C(S(=O)(=O)c3c(C)noc3C)CC[C@H]12)c1csc(N)n1 | > 128 | 8 (≈ 15.3 µM) | 2 (≈ 3.81 µM) | 8 (≈ 15.3 µM) | 0.25 (≈ 0.477 µM) | > 128 | 1 (≈ 1.91 µM) | 2 (≈ 3.81 µM) | > 128 | 16 (≈ 30.5 µM) | 4 (≈ 7.63 µM) | 8 (≈ 15.3 µM) | 0.03 (≈ 0.0572 µM) | 0.03 (≈ 0.0572 µM) | 4 (≈ 7.63 µM)
CCS(=O)(=O)C1=C(C(=O)O)N2C(=O)[C@@H](NC(=O)/C(=N/OC)c3csc(N)n3)[C@H]2CC1 | > 128 | 1 (≈ 2.19 µM) | 0.06 (≈ 0.131 µM) | – | 0.25 (≈ 0.546 µM) | > 128 | 0.06 (≈ 0.131 µM) | 2 (≈ 4.37 µM) | > 128 | 0.125 (≈ 0.273 µM) | 0.06 (≈ 0.131 µM) | 16 (≈ 35 µM) | 0.03 (≈ 0.0656 µM) | 0.03 (≈ 0.0656 µM) | 8 (≈ 17.5 µM)
